Bioassay records: PubChem BioAssay, several laboratories
Hsp90 block – tumor Hsp90 inhibitors, primary screen, cell lysate, fluorescence polarization, NCI-N417 lysate. Cy3B-geldanamycin FP displacement. 64,000 compounds, 0.35% hits. Heat shock protein HSP 90-alpha (Homo sapiens), P07900. inhibition, % at 30 µM;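 active = inhibition above 50%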;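 also: 0% = tracer plus lysate wells and 100% = tracer alone without lysate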
BAP1 block – inhibitors of BAP1 deubiquitinase, primary screen, biochemical, Ub-AMC fluorescence, kinetic; Ubiquitin carboxyl-terminal hydrolase BAP1 (Homo sapiens), Q92560; recombinant BAP1, Ub-AMC hydrolysis fluorescence kinetic; stronger effect = lower value; calls only at 20 µM; 72,000 compounds, 0.48% hits; AID 436, 2006;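 active = activity remaining at or below 50% of control, provided the compound also passes the data quality filters; inactive = the rest, including low values that fail the filters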;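 also: 100% = DMSO wells rate and 0% = substrate alone blank rate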
M1 agonist – M1 muscarinic receptor agonists, primary screen, CHO-M1 cells, Fluo-4 calcium, agonist mode; Muscarinic acetylcholine receptor M1; 64,000 compounds, 3% hits; Fluo-4 calcium fluorescence; stronger effect = higher value; B-score at 10 µM;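 active = fluorescence rise, raw or as B-score row- and column-corrected plate score, outside the 99.7% band of its plate's samples, either direction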
E coli WT exp – growth inhibitors of wild-type E. coli, primary screen, strain BW25113, expanded library, OD600; OD600 absorbance; growth inhibition, % at 100 µM; 98,000 compounds, 0.15% hits;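 active = growth inhibition above about 50% at one test dose, limit read from the data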;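 also: growth measured after 20 h incubation at 37 °C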
M1 antag – antagonists of rat M1 muscarinic receptor; CHO-M1 cells, Fluo-4 calcium, ACh EC80 antagonist mode; stronger effect = lower value; B-score at 10 µM; 64,000 compounds, 3.4% hits; Muscarinic acetylcholine receptor M1 (Rattus norvegicus), P08482; AID 628, 2007;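 active = calcium fluorescence response, raw or row-and-column corrected B-score, differing from the plate sample mean either way at a set confidence level, mostly lower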
Target sequence (P08482 whole entry, looked up): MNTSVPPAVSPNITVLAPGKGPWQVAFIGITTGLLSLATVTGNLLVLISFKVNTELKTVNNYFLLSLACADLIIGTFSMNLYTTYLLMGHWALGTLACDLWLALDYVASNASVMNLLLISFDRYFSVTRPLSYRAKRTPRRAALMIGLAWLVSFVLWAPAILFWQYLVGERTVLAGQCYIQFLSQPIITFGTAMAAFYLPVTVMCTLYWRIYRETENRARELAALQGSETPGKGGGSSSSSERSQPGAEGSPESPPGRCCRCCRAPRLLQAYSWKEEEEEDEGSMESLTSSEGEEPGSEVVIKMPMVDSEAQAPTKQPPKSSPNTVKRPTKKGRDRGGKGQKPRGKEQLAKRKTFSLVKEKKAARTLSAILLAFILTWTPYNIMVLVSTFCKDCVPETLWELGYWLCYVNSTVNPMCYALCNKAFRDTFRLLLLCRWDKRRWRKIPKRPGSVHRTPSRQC
Ecoli tolC – growth inhibitors of E. coli tolC mutant, primary screen, strain BW25113 ΔtolC::kan, 384-well; OD615; growth inhibition, % at 10 µM (by protocol); 65,000 compounds, 2.2% hits; AID 573, 2007;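 active = growth inhibition at or above a cutoff equal to the mean over every tested compound plus 3 SD, cut at about 60% in these data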;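 also: growth measured after 20 h incubation at 37 °C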
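Assay system: tolC-deleted E. coli BW25113. Medium: kanamycin-containing LB broth (50 µg/mL). Dosing: 10 µM final, single dose. Timing: bacterial growth with compound for 20 h at 37 °C. Detection: A615 absorbance measurement. Read-out basis: growth inhibition in percent.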
M1 antag conf – rat M1 muscarinic receptor antagonists, confirmation, CHO cells, Fluo-4 calcium, duplicate; 1,700 compounds, 43% hits; ACh EC80 antagonism; stronger effect = lower value; shares compounds with M1 antag; calcium response (max-min fluorescence) at 10 µM;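 active = calcium response below the same-plate mean of wells given acetylcholine alone at its 80%-effect dose, minus 3 SD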;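 also: raw fluorescence intensity difference in arbitrary instrument units and not normalized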
mGluR4 antag – human mGluR4 response to M1 antagonist hits, M1 allosteric modulator project, cell-based, antagonist mode, secondary assay 1. shares compounds with M1 antag. CHO-mGluR4 calcium flux, Fluo-4 fluorescence, glutamate EC80; stronger effect = lower value. fluorescence response (max-min) at 10 µM. 1,700 compounds, 0.9% hits;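 active = fluorescence response below the plate's average for near-maximal glutamate wells, less 3 SD of those wells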;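 also: raw unnormalized fluorescence span taken in the window right after glutamate addition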
The depositor's hits bear a star; i = inactive; / = no result shown. Shown are actives, neighbours in structure and some others; about 5.1% of the full set was active somewhere.

SMILES	Hsp90 block	BAP1 block	M1 agonist	E coli WT exp	M1 antag	Ecoli tolC	M1 antag conf	mGluR4 antag
Cc1ccccc1-c1nn2c(-c3ccccc3)nnc2s1	-4	i	0.15	2	-2.7*	19	650	261
Cc1cccc(NC(=O)c2sc(NC(=O)c3ccco3)c(C#N)c2C)c1C	-5	i	-0.63	-17	-2.5*	5	612	229
O=[N+]([O-])c1cccc(C2SCCN2S(=O)(=O)c2ccc(Br)cc2)c1 (stereo not given)	/	i	/	/	/	/	/	/
CCc1c(C)nc2ncnn2c1N1CCCC(C(=O)NCCc2ccccc2)C1 (stereo not given)	3	i	-0.11	7	-0.41	-8	/	/
COc1ccc(NC(=O)C2CCCN2S(=O)(=O)c2cccc3cccnc23)c(OC)c1 (stereo not given)	-2	i	-0.11	3	1.3	4	/	/
O=C(CSCc1cnn(-c2ccccc2)c1-n1cccc1)NCCN1CCOCC1	-2	i	-0.079	9	-2.7*	-6	520*	160
Clc1ccc(OCCn2ccnc2)c(Cl)c1	0	i	-1.7	11	-3*	18	408*	211
O=C(c1ccco1)N1CCN(CCCCN2C(=O)c3ccccc3C2=O)CC1	0	i	-0.47	2	-1.4*	-6	637	227
O=C1Nc2ccccc2C1=Nc1ccccc1Br	/	i	/	/	/	/	/	/
CCOc1cccc(C=Nc2cccc(NC(=O)c3ccc(F)cc3)c2)c1O	/	i	/	/	/	/	/	/
CCOC(=O)N1CCC(N2Cc3cccc(C(=O)NCc4ccccn4)c3C2=O)CC1	-2	i	0.68	4	-2.5*	0	500*	247
COCC(O)Cn1c2ccccc2c2ccccc21 (stereo not given)	/	i	/	/	/	/	/	/
CCc1nnc(NC(=O)c2ccc(S(=O)(=O)N3CCCCCC3)cc2)s1	0	i	-0.15	0	-0.031	9	/	/
O=S(=O)(c1ccc(OCC(O)CN2CCC(Cc3ccccc3)CC2)cc1)N1CCOCC1 (stereo not given)	0	i	-0.38	0	-1*	9	458	212
CC1(C)Cc2ccccc2C(Nc2ccc(Cl)cc2)=N1	/	i	/	/	/	/	/	/
Cn1c(=O)[nH]c(=O)c2c1nc(SCCN1CCCCC1)n2CCCc1ccccc1	-3	i	0.43	-2	-3.8*	-36	428	187
Cc1cccc(Nc2ncc([N+](=O)[O-])cc2[N+](=O)[O-])c1	/	i	/	/	/	/	/	/
COc1ccc(C2(O)CCN(CCCCOc3ccccc3)CC2)cc1	-1	i	-0.46	18	-2.6*	-11	477*	242
CCN(CC)S(=O)(=O)c1ccc(C(=O)OC2CCCCC2CN(C)C)cc1 (stereo not given)	-1	i	0.048	-1	-4.6*	-13	509	219
CCc1nc(N(CC)CC)c2oc3ccccc3c2n1	/	/	-0.093	10	-0.28	34	/	/
COc1ccc(C(=O)Nc2ccc3oc(-c4ccc(Br)cc4)nc3c2)cc1OC	/	i	/	/	/	/	/	/
CCS(=O)(=O)c1nc2ccccc2n1CC(=O)N1CCOCC1	-2	i	-0.86	2	-2.7*	-1	689	213
